Values after ≈ are worked out from the molar mass of the structure shown. Active and inactive are the calls of the source. The rule behind the calls is not given here.
Assays:
Staphylococcus aureus [1] = test: Antibacterial activity against methicillin-resistant Staphylococcus aureus DM 9808R after 24 hrs by broth microdilution method; type: functional
Outline: (§1)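 Broth microdilution per CLSI in cation-adjusted Mueller−Hinton broth, in tubes. Compounds dissolved in H2O or DMF, then diluted in PBS to 1000 μg/mL stocks. Serial 2-fold dilutions were made, with final DMF 2.5%. Organisms were grown on TSA at 35 °C for 20 h and adjusted to ~5× 10^5 CFU/mL. Tubes were incubated at 35 °C for 24 h. MIC was the lowest concentration with no visible growth versus control. Biological replicates.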

Staphylococcus aureus [2] = test: Antibacterial activity against methicillin-resistant Staphylococcus aureus DB57964 after 24 hrs by broth microdilution method; type: functional; conditions: DB57964, 24 h; outline: as §1
Staphylococcus aureus [3] = test: Bactericidal activity against methicillin-resistant Staphylococcus aureus DM21455 assessed as log reduction in bacterial count at 2 times MIC up to 30 mins by time kill assay; type: functional
Outline: (§2)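 Time-kill. Starting inoculum 10^5−10^6 CFU/mL, exposed to 0.5×, 1×, 2× and 4× MIC at 35 °C. Colonies were counted after 24 h at 35 °C and CFU/mL calculated. Biological replicates.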

[4] = Cytotoxicity in human Corneal fibroblasts assessed as LDH release at 10 uM after 24 hrs; type: cell-based; conditions: corneal fibroblast
Outline: (§3)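 Human corneal fibroblasts are exposed to test samples for 24 h, and cytotoxicity is read as LDH leakage into the medium. Biological replicates.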

[5] = Cytotoxicity against human Corneal fibroblasts assessed cell viability at 100 uM after 24 hrs by Cell Titer-Glo luminescent assay; type: cell-based, Corneal fibroblast; conditions: read-out: Activity
Outline: (§4)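 ATP luminescence viability in human corneal fibroblasts, ~10000 cells per well, duplicate wells. After 24 h exposure the plate is equilibrated 0.5 h at 22 °C before Cell Titer-Glo addition and luminescence read. 1% Triton X-100 serves as positive control, medium-treated cells as negative control. Biological replicates.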

Staphylococcus aureus [6] = test: Antibacterial activity against methicillin-sensitive Staphylococcus aureus DM4400R after 24 hrs by broth microdilution method; type: functional; outline: as §1
[7] = Cytotoxicity in human Corneal fibroblasts assessed as LDH release at 80 uM after 24 hrs; type: cell-based; conditions: corneal fibroblast; outline: as §3
Staphylococcus aureus [8] = test: Antibacterial activity against methicillin-resistant Staphylococcus aureus BAA-38 after 24 hrs by broth microdilution method; type: functional; conditions: BAA-38, 24 h; outline: as §1
Staphylococcus aureus [9] = test: Bactericidal activity against methicillin-resistant Staphylococcus aureus DM9808R assessed as log reduction in bacterial count at 2 times MIC up to 2 hrs by time kill assay; type: functional; outline: as §2
[10] = Cytotoxicity in human Corneal fibroblasts assessed as LDH release at 50 uM after 24 hrs; type: cell-based; conditions: corneal fibroblast; outline: as §3
Staphylococcus aureus [11] = test: Antibacterial activity against methicillin-resistant Staphylococcus aureus ATCC 43300 after 24 hrs by broth microdilution method; type: functional; conditions: ATCC 43300, 24 h; outline: as §1
Staphylococcus aureus [12] = test: Antibacterial activity against Staphylococcus aureus DM4001R after 24 hrs by broth microdilution method; type: functional; outline: as §1
Staphylococcus aureus [13] = test: Antibacterial activity against methicillin-sensitive Staphylococcus aureus ATCC 29737 after 24 hrs by broth microdilution method; type: functional; conditions: ATCC 29737, 24 h; outline: as §1
Staphylococcus aureus [14] = test: Antibacterial activity against methicillin-sensitive Staphylococcus aureus DM4583R after 24 hrs by broth microdilution method; type: functional; outline: as §1
Staphylococcus aureus [15] = test: Antibacterial activity against Staphylococcus aureus ATCC 29213 infected in C57BL6 mouse keratitis model assessed as log reduction in bacterial burden at 0.5 % administered 4 times daily at 2 hrs interval for 1 day; type: functional
Outline: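 C57BL6 mice, 6–8 weeks, 20–30 g, four per group, anesthetized with ketamine/xylazine. Right cornea scratched (three 1 mm cuts), 10 μL of 6×10^8 CFU/mL S. aureus ATCC 29213 in PBS applied topically. From day 1, 0.5% drug in PBS (12 mM, pH 7.2) given 4 times at 2 h intervals. Corneas homogenized in 0.9% NaCl/0.25% BSA, diluted, plated in duplicate on TSA, 48 h at 35 °C.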

Staphylococcus aureus [16] = test: Antibacterial activity against methicillin-resistant Staphylococcus aureus DB68004 after 24 hrs by broth microdilution method; type: functional; conditions: DB68004, 24 h; outline: as §1
Staphylococcus aureus [17] = test: Antibacterial activity against Staphylococcus aureus ATCC 29213 after 17 passages; type: functional
[18] = Cytotoxicity in human Corneal fibroblasts assessed as LDH release at 100 uM after 24 hrs; type: cell-based; conditions: corneal fibroblast; outline: as §3
[19] = Cytotoxicity against human Corneal fibroblasts assessed cell viability at 30 uM after 24 hrs by Cell Titer-Glo luminescent assay; type: cell-based, Corneal fibroblast; conditions: read-out: Activity; outline: as §4
Staphylococcus aureus [20] = test: Bactericidal activity against methicillin-resistant Staphylococcus aureus DM9808R assessed as log reduction in bacterial count up to 4 hrs by time kill assay; type: functional; outline: as §2
Staphylococcus aureus [21] = test: Antibacterial activity against methicillin-resistant Staphylococcus aureus DB6506 after 24 hrs by broth microdilution method; type: functional; conditions: DB6506, 24 h; outline: as §1
[22] = Cytotoxicity against human Corneal fibroblasts assessed cell viability at 80 uM after 24 hrs by Cell Titer-Glo luminescent assay; type: cell-based, Corneal fibroblast; conditions: read-out: Activity; outline: as §4
Staphylococcus aureus [23] = test: Bactericidal activity against methicillin-resistant Staphylococcus aureus DM9808R assessed as log reduction in bacterial count at 4 times MIC up to 2 hrs by time kill assay; type: functional; outline: as §2
[24] = Ratio of HC50 for New Zealand white rabbit RBC to MIC for methicillin-sensitive Staphylococcus aureus DM4583R
Outline: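 HC50 measured on fresh New Zealand white rabbit RBCs, washed three times in PBS, at 4% v/v final. Cells were incubated with 2-fold serial dilutions (DMF final 0.5%) at 37 °C for 1 h, then centrifuged. Supernatant absorbance was read at 576 nm, with PBS as 0% and 2% Triton X-100 as 100% lysis. HC50 is the concentration lysing 50% of cells, divided by MIC from broth microdilution.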

Staphylococcus aureus [25] = test: Antibacterial activity against methicillin-resistant Staphylococcus aureus ATCC 700699 infected in C57BL6 mouse corneas assessed as log reduction in bacterial burden at 0.5 % dosed at 1 day post infection administered 5 times daily for 3 days; type: functional
Outline: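 C57BL6 mice, 6−8 weeks old, 20−30 g, anesthetized with ketamine/xylazine; four per group. Three 1 mm scratches were made on the right cornea and 10 μL of a 6 × 10^8 CFU/mL MRSA ATCC 700699 suspension was applied. From day 1 post infection, agents in PBS (12 mM, pH 7.2) were given topically 5 times daily for 3 days; PBS alone as control. Corneas were homogenized in 0.9% NaCl with 0.25% BSA and plated on TSA for 48 h at 35 °C.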

Staphylococcus aureus [26] = test: Bactericidal activity against methicillin-resistant Staphylococcus aureus DM21455 up to 4 hrs by time kill assay; type: functional; outline: as §2
[27] = Cytotoxicity against human Corneal fibroblasts assessed cell viability at 50 uM after 24 hrs by Cell Titer-Glo luminescent assay; type: cell-based, Corneal fibroblast; conditions: read-out: Activity; outline: as §4

COC(=O)[C@H](CCCNC(=N)N)NC(=O)COc1cc(O)c2c(=O)c(OCC(=O)N[C@@H](CCCNC(=N)N)C(=O)OC)c(-c3ccc(OC)cc3)oc2c1CC=C(C)C
MIC (Staphylococcus aureus [1]): 3.8 µM (≈ 3.13 µg/mL)
MIC (Staphylococcus aureus [2]): 3.13 µg/mL (≈ 3.79 µM)
Activity (Staphylococcus aureus [3]): 3 deltalog10CFU/ml
Activity [4]: -1.52%
viability at 24 h, 100 µM [5]: 57.7%
MIC (Staphylococcus aureus [6]): 3.13 µg/mL (≈ 3.79 µM)
Activity [7]: 18.62%
MIC (Staphylococcus aureus [8]): 3.13 µg/mL (≈ 3.79 µM)
Activity (Staphylococcus aureus [9]): 3 deltalog10CFU/ml
Activity [10]: 0.05%
MIC (Staphylococcus aureus [11]): 1.56 µg/mL (≈ 1.89 µM)
MIC (Staphylococcus aureus [12]): 1.9 µM (≈ 1.57 µg/mL)
MIC (Staphylococcus aureus [13]): 1.56 µg/mL (≈ 1.89 µM)
MIC (Staphylococcus aureus [14]): 1.56 µg/mL (≈ 1.89 µM)
Activity (Staphylococcus aureus [15]): Active
MIC (Staphylococcus aureus [16]): 3.13 µg/mL (≈ 3.79 µM)
Activity (Staphylococcus aureus [17]): Active
Activity [18]: 23.9%
viability at 24 h, 30 µM [19]: 98.2%
Activity (Staphylococcus aureus [20]): Active
MIC (Staphylococcus aureus [21]): 3.13 µg/mL (≈ 3.79 µM)
viability at 24 h, 80 µM [22]: 69.3%
Activity (Staphylococcus aureus [23]): 3 deltalog10CFU/ml
Ratio [24]: > 511
Activity (Staphylococcus aureus [25]): 2.95 deltalog10CFU/ml
Activity (Staphylococcus aureus [26]): Dose-dependent effect
viability at 24 h, 50 µM [27]: 97.7%

— ChEMBL document CHEMBL4011638, “Semisynthetic Flavone-Derived Antimicrobials with Therapeutic Potential against Methicillin-Resistant Staphylococcus aureus (MRSA)” (J Med Chem, 2017)
